In this experiment the target is T1, Acid ceramidase (Homo sapiens, UniProt Q13510).
T1 sequence (Q13510 whole entry): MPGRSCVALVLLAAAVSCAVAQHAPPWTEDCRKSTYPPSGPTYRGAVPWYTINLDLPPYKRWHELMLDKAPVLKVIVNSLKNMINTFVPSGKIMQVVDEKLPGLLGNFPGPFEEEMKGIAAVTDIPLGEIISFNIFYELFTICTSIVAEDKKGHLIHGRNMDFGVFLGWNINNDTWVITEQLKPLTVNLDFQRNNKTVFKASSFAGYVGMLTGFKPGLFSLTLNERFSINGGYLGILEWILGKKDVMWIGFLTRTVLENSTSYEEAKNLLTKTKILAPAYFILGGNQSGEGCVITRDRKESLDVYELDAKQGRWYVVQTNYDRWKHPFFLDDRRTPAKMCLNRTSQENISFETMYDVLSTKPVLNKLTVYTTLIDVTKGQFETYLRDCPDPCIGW
The experiment in a line: Time-dependent inhibition of human acid ceramidase expressed in HEK293 cells using Rbm14-12 as substrate by fluorescence assay. Put shortly:
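hAC-enriched lysates with fluorogenic substrate Rbm 14-12; vehicle 1% DMSO; time-dependent inhibition analysed for ki/KI and ki; two independent experiments, each in two technical replicates.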

For the compound `CC(C)CNC(=O)n1c(=O)oc2cc(C3CCN(C)CC3)ccc21`, the kinact was found to be 0.0025 s⁻¹.

The term kinact denotes the rate constant of inactivation at saturating inhibitor.

The values above are taken from BindingDB's records for doi:10.1021/acs.jmedchem.9b02004 (University of Illinois At Chicago, 2020).
